What was measured:
Type in all cases: functional
[1] = Growth inhibition of human EKVX cells at 10 uM after 48 hrs by SRB assay; conditions: read-out: GI
Summary of the method: (§1)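 NCI-60 primary one-dose screen run at the US NCI, with human tumour lines from nine cancer types. Compound added once at 10^-5 M, followed by 48 h incubation. End point was sulforhodamine B protein staining read spectrophotometrically. Result given as percent growth of treated cells against untreated controls, reported as % growth inhibition.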

[2] = Growth inhibition of human OVCAR5 cells at 10 uM after 48 hrs by SRB assay; conditions: OVCAR-5, 48 h, read-out: GI; summary of the method: as §1
SW-620 = assay: Growth inhibition of human SW620 cells at 10 uM after 48 hrs by SRB assay; conditions: SW-620, 48 h, read-out: GI; summary of the method: as §1
[3] = Growth inhibition of human UO31 cells at 10 uM after 48 hrs by SRB assay; conditions: UO-31, 48 h, read-out: GI; summary of the method: as §1
SNB-19 = assay: Growth inhibition of human SNB19 cells at 10 uM after 48 hrs by SRB assay; conditions: SNB-19, 48 h, read-out: GI; summary of the method: as §1
NCI-H522 = assay: Growth inhibition of human NCI-H522 cells at 10 uM after 48 hrs by SRB assay; conditions: NCI-H522, 48 h, read-out: GI; summary of the method: as §1
SNB-75 = assay: Growth inhibition of human SNB75 cells at 10 uM after 48 hrs by SRB assay; conditions: SNB-75, 48 h, read-out: GI; summary of the method: as §1
MDA-MB-468 = assay: Growth inhibition of human MDA-MB-468 cells assessed as cell growth at 10 uM after 48 hrs by SRB assay; conditions: MDA-MB-468, 48 h, read-out: GI; summary of the method: as §1
IGROV-1 = assay: Growth inhibition of human IGROV1 cells at 10 uM after 48 hrs by SRB assay; conditions: IGROV-1, 48 h, read-out: GI; summary of the method: as §1
SN12C = assay: Growth inhibition of human SN12C cells at 10 uM after 48 hrs by SRB assay; conditions: read-out: GI; summary of the method: as §1
[4] = Growth inhibition of human Hs578T cells at 10 uM after 48 hrs by SRB assay; conditions: Hs-578T, read-out: GI; summary of the method: as §1
[5] = Growth inhibition of human NCI-ADR-RES cells at 10 uM after 48 hrs by SRB assay; conditions: read-out: GI; summary of the method: as §1
[6] = Growth inhibition of human HCC2998 cells at 10 uM after 48 hrs by SRB assay; conditions: HCC 2998, 48 h, read-out: GI; summary of the method: as §1
[7] = Growth inhibition of human UACC257 cells at 10 uM after 48 hrs by SRB assay; conditions: UACC-257, 48 h, read-out: GI; summary of the method: as §1
HCT-116 = assay: Growth inhibition of human HCT116 cells at 10 uM after 48 hrs by SRB assay; conditions: HCT-116, 48 h, read-out: GI; summary of the method: as §1
[8] = Growth inhibition of human HOP92 cells at 10 uM after 48 hrs by SRB assay; conditions: HOP-92, 48 h, read-out: GI; summary of the method: as §1
[9] = Growth inhibition of human OVCAR3 cells at 10 uM after 48 hrs by SRB assay; conditions: OVCAR-3, 48 h, read-out: GI; summary of the method: as §1
Malme-3M = assay: Growth inhibition of human MALME-3M cells at 10 uM after 48 hrs by SRB assay; conditions: read-out: GI; summary of the method: as §1
[10] = Growth inhibition of human BT549 cells at 10 uM after 48 hrs by SRB assay; conditions: BT-549, 48 h, read-out: GI
Summary of the method: (§2)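 NCI primary one-dose screen. A single concentration of 10^-5 M was added to the cell culture, followed by 48 h incubation and an SRB protein-dye endpoint read spectrophotometrically. Results are growth percentage relative to untreated control cells, reported as % growth inhibition.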

M14 = assay: Growth inhibition of human M14 cells at 10 uM after 48 hrs by SRB assay; conditions: M14, 48 h, read-out: GI; summary of the method: as §1
[11] = Growth inhibition of human RXF393 cells at 10 uM after 48 hrs by SRB assay; conditions: RXF 393, 48 h, read-out: GI; summary of the method: as §1
COLO 205 = assay: Growth inhibition of human COLO205 cells at 10 uM after 48 hrs by SRB assay; conditions: COLO 205, 48 h, read-out: GI; summary of the method: as §2
[12] = Growth inhibition of human SF539 cells at 10 uM after 48 hrs by SRB assay; conditions: SF-539, 48 h, read-out: GI; summary of the method: as §1
MDA-MB-435 = assay: Growth inhibition of human MDA-MB-435 cells at 10 uM after 48 hrs by SRB assay; conditions: MDA-MB-435, 48 h, read-out: GI; summary of the method: as §1
SK-OV-3 = assay: Growth inhibition of human SKOV3 cells at 10 uM after 48 hrs by SRB assay; conditions: SK-OV-3, 48 h, read-out: GI; summary of the method: as §1
DU-145 = assay: Growth inhibition of human DU145 cells at 10 uM after 48 hrs by SRB assay; conditions: DU-145, 48 h, read-out: GI; summary of the method: as §1
U-251 = assay: Growth inhibition of human U251 cells at 10 uM after 48 hrs by SRB assay; conditions: U-251, 48 h, read-out: GI; summary of the method: as §1
HT-29 = assay: Growth inhibition of human HT-29 cells at 10 uM after 48 hrs by SRB assay; conditions: HT-29, 48 h, read-out: GI; summary of the method: as §1
HOP-62 = assay: Growth inhibition of human HOP62 cells at 10 uM after 48 hrs by SRB assay; conditions: HOP-62, 48 h, read-out: GI; summary of the method: as §1
A549 = assay: Growth inhibition of human A549 cells at 10 uM after 48 hrs by SRB assay; conditions: A549, 48 h, read-out: GI; summary of the method: as §2
NCI-H226 = assay: Growth inhibition of human NCI-H226 cells at 10 uM after 48 hrs by SRB assay; conditions: NCI-H226, 48 h, read-out: GI; summary of the method: as §1
SK-MEL-28 = assay: Growth inhibition of human SK-MEL-28 cells at 10 uM after 48 hrs by SRB assay; conditions: SK-MEL-28, 48 h, read-out: GI; summary of the method: as §1
TK-10 = assay: Growth inhibition of human TK10 cells at 10 uM after 48 hrs by SRB assay; conditions: TK-10, 48 h, read-out: GI; summary of the method: as §1
SK-MEL-5 = assay: Growth inhibition of human SK-MEL-5 cells at 10 uM after 48 hrs by SRB assay; conditions: SK-MEL-5, 48 h, read-out: GI; summary of the method: as §1
KM12 = assay: Growth inhibition of human KM12 cells at 10 uM after 48 hrs by SRB assay; conditions: KM12, 48 h, read-out: GI; summary of the method: as §1
RPMI-8226 = assay: Growth inhibition of human RPMI8226 cells at 10 uM after 48 hrs by SRB assay; conditions: RPMI-8226, 48 h, read-out: GI; summary of the method: as §1
CCRF-CEM = assay: Growth inhibition of human CCRF-CEM cells at 10 uM after 48 hrs by SRB assay; conditions: read-out: GI; summary of the method: as §2
[13] = Growth inhibition of human UACC62 cells at 10 uM after 48 hrs by SRB assay; conditions: UACC-62, 48 h, read-out: GI; summary of the method: as §1

Row | Structure (SMILES) | inhibition of growth at 10 µM [1] [%] | inhibition of growth at 10 µM [2] [%] | inhibition of growth at 10 µM (SW-620) [%] | inhibition of growth at 10 µM [3] [%] | inhibition of growth at 10 µM (SNB-19) [%] | inhibition of growth at 10 µM (NCI-H522) [%] | inhibition of growth at 10 µM (SNB-75) [%] | inhibition of growth at 10 µM (IGROV-1) [%] | inhibition of growth at 10 µM (SN12C) [%] | inhibition of growth at 10 µM [4] [%] | inhibition of growth at 10 µM [5] [%] | inhibition of growth at 10 µM [6] [%] | inhibition of growth at 10 µM [7] [%] | inhibition of growth at 10 µM (HCT-116) [%] | inhibition of growth at 10 µM [9] [%] | inhibition of growth at 10 µM (Malme-3M) [%] | inhibition of growth at 10 µM [10] [%] | inhibition of growth at 10 µM (M14) [%] | inhibition of growth at 10 µM [11] [%] | inhibition of growth at 10 µM (COLO 205) [%] | other results
1 | Cc1ccc(C(=O)Nc2ccc(Cl)cc2C(=O)Nc2ccccc2)cc1 | < 10 | 14 | < 10 | < 10 | 13 | 21 | 28 | < 10 | < 10 | < 10 | < 10 | < 10 | < 10 | < 10 | < 10 | 12 | < 10 | < 10 | < 10 | < 10 | inhibition of growth at 10 µM (MDA-MB-468): 11%; inhibition of growth at 10 µM [8]: < 10%; inhibition of growth at 10 µM [12]: 29%; inhibition of growth at 10 µM (MDA-MB-435): 11%; inhibition of growth at 10 µM (SK-OV-3): 12%; inhibition of growth at 10 µM (DU-145): < 10%; inhibition of growth at 10 µM (U-251): 14%; inhibition of growth at 10 µM (HT-29): < 10%; inhibition of growth at 10 µM (HOP-62): 29%; inhibition of growth at 10 µM (A549): < 10%; inhibition of growth at 10 µM (NCI-H226): < 10%; inhibition of growth at 10 µM (SK-MEL-28): < 10%; inhibition of growth at 10 µM (TK-10): < 10%; inhibition of growth at 10 µM (SK-MEL-5): 13%; inhibition of growth at 10 µM (KM12): < 10%
2 | Cc1ccc(-c2nc3ccc(Cl)cc3c(=O)n2NC(=O)CNN)cc1 | 34 | 18 | 28 | 25 | 22 | 61 | 25 | 41 | 33 | 40 | 24 | < 10 | 23 | 46 | 45 | 14 | < 10 | 17 | 11 | 28 | inhibition of growth at 10 µM (RPMI-8226): 13%; inhibition of growth at 10 µM (CCRF-CEM): < 10%; inhibition of growth at 10 µM (MDA-MB-468): < 10%; inhibition of growth at 10 µM [13]: 18%; inhibition of growth at 10 µM [12]: 54%; inhibition of growth at 10 µM (MDA-MB-435): < 10%; inhibition of growth at 10 µM (SK-OV-3): 84%; inhibition of growth at 10 µM (DU-145): 28%; inhibition of growth at 10 µM (U-251): 58%; inhibition of growth at 10 µM (HT-29): 33%; inhibition of growth at 10 µM (HOP-62): 83%; inhibition of growth at 10 µM (A549): 23%; inhibition of growth at 10 µM (NCI-H226): 35%; inhibition of growth at 10 µM (SK-MEL-28): 23%; inhibition of growth at 10 µM (TK-10): 61%; inhibition of growth at 10 µM (SK-MEL-5): 11%; inhibition of growth at 10 µM (KM12): 21%
3 | Cc1ccc(-c2nc3ccc(Cl)cc3c(=O)n2/N=C/c2ccccc2)cc1 | 40 | 18 | 23 | 33 | 25 | 52 | 74 | 43 | 32 | 44 | 30 | < 10 | < 10 | 47 | 42 | 35 | < 10 | 29 | < 10 | 34 | inhibition of growth at 10 µM (RPMI-8226): 20%; inhibition of growth at 10 µM (CCRF-CEM): < 10%; inhibition of growth at 10 µM [13]: 23%; inhibition of growth at 10 µM [12]: 22%; inhibition of growth at 10 µM (MDA-MB-435): 34%; inhibition of growth at 10 µM (SK-OV-3): 64%; inhibition of growth at 10 µM (DU-145): 27%; inhibition of growth at 10 µM (U-251): 88%; inhibition of growth at 10 µM (HT-29): 17%; inhibition of growth at 10 µM (HOP-62): 98%; inhibition of growth at 10 µM (A549): 87%; inhibition of growth at 10 µM (NCI-H226): 14%; inhibition of growth at 10 µM (SK-MEL-28): < 10%; inhibition of growth at 10 µM (TK-10): 26%; inhibition of growth at 10 µM (SK-MEL-5): < 10%; inhibition of growth at 10 µM (KM12): 18%
